The target of test [1] is T1, MAP/microtubule affinity-regulating kinase 4 (Homo sapiens) (UniProt Q96L34).
T1 sequence (whole entry): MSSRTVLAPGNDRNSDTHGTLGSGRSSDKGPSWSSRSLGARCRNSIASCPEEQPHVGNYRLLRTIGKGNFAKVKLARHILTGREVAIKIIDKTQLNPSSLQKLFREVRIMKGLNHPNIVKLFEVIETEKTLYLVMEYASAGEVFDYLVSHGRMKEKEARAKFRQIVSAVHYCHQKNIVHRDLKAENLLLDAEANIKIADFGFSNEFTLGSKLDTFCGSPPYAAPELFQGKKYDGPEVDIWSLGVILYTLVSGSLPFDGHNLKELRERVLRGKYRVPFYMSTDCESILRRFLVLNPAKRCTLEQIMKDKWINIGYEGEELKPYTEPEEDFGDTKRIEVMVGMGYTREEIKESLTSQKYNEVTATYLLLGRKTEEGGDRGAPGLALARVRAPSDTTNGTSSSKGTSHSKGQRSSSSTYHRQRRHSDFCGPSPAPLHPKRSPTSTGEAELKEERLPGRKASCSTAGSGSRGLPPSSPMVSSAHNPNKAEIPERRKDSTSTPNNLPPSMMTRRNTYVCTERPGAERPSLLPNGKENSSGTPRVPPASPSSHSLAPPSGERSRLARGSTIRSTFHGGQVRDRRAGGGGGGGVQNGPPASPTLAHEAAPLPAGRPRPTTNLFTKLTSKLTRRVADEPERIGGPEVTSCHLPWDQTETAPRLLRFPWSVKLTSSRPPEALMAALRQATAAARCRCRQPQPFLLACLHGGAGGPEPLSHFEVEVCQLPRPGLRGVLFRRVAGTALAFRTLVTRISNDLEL
The test is described as follows: Competitive binding affinity to MARK4 (unknown origin) at 10 uM in presence of ATP relative to control. In a few lines:
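In vitro ATP-site competition binding assay across a diverse panel of 128 kinases, with compound tested at a single concentration. Kinase selectivity scores (S15) were calculated from the panel profiles.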

The target in test [2] is T2, TGF-beta receptor type-1 (Homo sapiens) (UniProt P36897).
T2 sequence (whole entry): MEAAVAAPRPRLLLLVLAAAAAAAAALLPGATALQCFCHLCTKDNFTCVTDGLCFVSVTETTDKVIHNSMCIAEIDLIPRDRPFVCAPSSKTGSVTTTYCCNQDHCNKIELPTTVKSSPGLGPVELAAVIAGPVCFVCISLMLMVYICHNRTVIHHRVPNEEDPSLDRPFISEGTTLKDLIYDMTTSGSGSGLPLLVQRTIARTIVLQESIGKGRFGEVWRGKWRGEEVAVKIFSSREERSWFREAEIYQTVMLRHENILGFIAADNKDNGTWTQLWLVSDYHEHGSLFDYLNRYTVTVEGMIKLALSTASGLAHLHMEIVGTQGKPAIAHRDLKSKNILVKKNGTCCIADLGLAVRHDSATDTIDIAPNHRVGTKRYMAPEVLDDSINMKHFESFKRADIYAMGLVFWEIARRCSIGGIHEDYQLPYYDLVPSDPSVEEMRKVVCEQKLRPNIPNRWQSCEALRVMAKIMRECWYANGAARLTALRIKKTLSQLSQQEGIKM
The experiment in a line: Competitive binding affinity to TGFBR1 (unknown origin) at 10 uM in presence of ATP relative to control.

Test [3] concerns the target Myosin light chain kinase, smooth muscle (Homo sapiens) (UniProt Q15746). The test is described as follows: Competitive binding affinity to MLCK (unknown origin) at 10 uM in presence of ATP relative to control.
Test [4] concerns the target MAP kinase-interacting serine/threonine-protein kinase 1 (Homo sapiens, UniProt Q9BUB5). The experiment in a line: Competitive binding affinity to MKNK1 (unknown origin) at 10 uM in presence of ATP relative to control.
For test [5], the target named is T3, Inhibitor of nuclear factor kappa-B kinase subunit epsilon (Homo sapiens) (UniProt Q14164).
T3 sequence (whole entry): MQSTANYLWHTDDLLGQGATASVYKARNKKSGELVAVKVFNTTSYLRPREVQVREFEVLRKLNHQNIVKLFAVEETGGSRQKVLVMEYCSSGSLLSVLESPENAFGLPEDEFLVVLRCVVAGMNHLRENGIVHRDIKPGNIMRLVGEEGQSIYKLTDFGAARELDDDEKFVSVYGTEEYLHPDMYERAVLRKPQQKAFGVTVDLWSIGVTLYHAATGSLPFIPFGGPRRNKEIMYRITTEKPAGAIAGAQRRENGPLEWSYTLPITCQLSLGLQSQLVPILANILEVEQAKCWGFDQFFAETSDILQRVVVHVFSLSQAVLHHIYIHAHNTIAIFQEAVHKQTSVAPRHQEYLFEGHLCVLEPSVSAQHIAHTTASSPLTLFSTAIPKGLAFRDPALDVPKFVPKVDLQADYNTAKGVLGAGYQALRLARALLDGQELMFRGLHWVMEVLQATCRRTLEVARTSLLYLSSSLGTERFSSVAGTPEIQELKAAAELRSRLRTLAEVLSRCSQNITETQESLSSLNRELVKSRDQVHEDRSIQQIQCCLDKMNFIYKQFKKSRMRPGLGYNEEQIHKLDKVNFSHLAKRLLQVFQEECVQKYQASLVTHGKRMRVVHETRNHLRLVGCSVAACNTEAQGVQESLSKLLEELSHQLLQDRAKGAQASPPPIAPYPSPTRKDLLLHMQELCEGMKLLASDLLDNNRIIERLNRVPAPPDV
The experiment in a line: Competitive binding affinity to IKKepsilon (unknown origin) at 10 uM in presence of ATP relative to control.

Test [6] addresses Mitogen-activated protein kinase kinase kinase 20 (Homo sapiens) (UniProt Q9NYL2). The test is described as follows: Competitive binding affinity to ZAK (unknown origin) at 10 uM in presence of ATP relative to control.
Test [7] has as its target T4, Calcium/calmodulin-dependent protein kinase type IV (Homo sapiens) (UniProt Q16566).
T4 sequence (whole entry): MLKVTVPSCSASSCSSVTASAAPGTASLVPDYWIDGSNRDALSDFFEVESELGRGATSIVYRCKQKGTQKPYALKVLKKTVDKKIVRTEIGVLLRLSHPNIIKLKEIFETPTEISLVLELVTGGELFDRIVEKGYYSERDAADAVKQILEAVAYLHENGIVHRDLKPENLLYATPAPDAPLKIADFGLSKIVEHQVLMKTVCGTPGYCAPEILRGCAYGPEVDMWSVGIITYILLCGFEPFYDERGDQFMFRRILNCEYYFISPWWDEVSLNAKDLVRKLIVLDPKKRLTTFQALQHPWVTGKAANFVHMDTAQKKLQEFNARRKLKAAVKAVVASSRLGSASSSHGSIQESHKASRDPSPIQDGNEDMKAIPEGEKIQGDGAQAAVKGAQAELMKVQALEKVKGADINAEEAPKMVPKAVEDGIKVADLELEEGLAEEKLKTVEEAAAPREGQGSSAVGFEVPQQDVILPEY
The experiment in a line: Competitive binding affinity to CAMK4 (unknown origin) at 10 uM in presence of ATP relative to control.

For test [8], the target named is Myosin light chain kinase, smooth muscle (Homo sapiens) (UniProt Q15746). The experiment in a line: Competitive binding affinity to MYLK (unknown origin) at 10 uM in presence of ATP relative to control.
Sequence of Myosin light chain kinase, smooth muscle (Homo sapiens) (Q15746 whole entry): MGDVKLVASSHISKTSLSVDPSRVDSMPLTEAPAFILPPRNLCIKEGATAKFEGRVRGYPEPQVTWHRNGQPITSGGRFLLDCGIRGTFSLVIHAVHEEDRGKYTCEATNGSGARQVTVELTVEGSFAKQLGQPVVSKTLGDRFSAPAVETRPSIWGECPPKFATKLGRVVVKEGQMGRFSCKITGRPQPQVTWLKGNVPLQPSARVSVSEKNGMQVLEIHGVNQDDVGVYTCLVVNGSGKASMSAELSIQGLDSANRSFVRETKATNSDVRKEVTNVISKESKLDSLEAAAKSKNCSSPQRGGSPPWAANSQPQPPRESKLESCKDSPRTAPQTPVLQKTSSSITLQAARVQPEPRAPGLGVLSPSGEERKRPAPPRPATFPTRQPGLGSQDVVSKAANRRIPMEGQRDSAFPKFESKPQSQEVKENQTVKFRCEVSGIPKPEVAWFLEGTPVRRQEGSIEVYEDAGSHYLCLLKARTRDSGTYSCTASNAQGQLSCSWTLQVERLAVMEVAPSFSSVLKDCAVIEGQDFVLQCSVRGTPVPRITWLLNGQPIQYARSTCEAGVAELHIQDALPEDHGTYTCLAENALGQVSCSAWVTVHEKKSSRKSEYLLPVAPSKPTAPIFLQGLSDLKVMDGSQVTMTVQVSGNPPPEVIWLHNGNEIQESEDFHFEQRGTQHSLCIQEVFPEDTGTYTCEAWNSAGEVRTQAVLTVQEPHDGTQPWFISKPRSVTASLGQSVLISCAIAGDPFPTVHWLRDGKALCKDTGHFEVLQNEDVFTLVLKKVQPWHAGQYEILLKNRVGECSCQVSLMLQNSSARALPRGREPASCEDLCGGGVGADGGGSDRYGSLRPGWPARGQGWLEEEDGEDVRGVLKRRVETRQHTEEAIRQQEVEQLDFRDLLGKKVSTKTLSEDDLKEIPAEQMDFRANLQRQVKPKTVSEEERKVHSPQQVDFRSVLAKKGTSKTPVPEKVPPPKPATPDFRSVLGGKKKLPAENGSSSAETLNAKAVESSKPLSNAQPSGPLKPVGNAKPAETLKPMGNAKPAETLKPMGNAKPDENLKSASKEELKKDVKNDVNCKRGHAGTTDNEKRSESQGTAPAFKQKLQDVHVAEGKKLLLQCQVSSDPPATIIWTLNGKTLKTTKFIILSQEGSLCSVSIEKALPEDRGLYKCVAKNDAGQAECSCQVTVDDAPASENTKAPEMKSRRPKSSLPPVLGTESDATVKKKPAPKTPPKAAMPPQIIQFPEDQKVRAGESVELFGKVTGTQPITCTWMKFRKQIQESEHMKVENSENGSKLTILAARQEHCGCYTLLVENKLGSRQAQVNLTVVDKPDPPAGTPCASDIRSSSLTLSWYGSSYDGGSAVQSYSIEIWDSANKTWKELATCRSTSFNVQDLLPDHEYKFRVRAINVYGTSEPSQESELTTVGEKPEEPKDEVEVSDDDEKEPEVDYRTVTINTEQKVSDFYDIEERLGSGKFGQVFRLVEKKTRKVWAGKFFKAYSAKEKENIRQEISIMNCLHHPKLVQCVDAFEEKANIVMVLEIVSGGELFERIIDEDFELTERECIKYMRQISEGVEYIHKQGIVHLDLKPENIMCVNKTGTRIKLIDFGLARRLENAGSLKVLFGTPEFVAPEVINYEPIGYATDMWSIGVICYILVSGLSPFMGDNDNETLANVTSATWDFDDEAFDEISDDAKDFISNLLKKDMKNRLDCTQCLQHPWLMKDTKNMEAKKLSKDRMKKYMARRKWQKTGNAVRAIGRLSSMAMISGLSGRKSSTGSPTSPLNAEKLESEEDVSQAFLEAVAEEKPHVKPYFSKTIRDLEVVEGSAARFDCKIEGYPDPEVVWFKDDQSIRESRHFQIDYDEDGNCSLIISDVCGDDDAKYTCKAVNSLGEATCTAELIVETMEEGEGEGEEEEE

Sequence of MAP kinase-interacting serine/threonine-protein kinase 1 (Q9BUB5 whole entry, looked up): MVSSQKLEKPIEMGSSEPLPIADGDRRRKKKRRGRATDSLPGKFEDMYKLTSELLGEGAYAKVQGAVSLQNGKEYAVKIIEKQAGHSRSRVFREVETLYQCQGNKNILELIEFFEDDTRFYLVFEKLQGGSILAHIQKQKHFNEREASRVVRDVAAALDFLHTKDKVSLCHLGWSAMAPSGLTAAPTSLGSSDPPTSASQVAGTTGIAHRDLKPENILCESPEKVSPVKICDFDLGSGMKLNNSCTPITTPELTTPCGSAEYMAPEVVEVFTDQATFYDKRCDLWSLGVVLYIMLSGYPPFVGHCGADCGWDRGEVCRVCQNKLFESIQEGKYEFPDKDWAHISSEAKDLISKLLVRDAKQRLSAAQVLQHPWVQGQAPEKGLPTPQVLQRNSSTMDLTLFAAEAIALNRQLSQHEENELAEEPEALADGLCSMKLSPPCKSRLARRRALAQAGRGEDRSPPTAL
Sequence of Mitogen-activated protein kinase kinase kinase 20 (Homo sapiens) (Q9NYL2 2-800 limits assumed): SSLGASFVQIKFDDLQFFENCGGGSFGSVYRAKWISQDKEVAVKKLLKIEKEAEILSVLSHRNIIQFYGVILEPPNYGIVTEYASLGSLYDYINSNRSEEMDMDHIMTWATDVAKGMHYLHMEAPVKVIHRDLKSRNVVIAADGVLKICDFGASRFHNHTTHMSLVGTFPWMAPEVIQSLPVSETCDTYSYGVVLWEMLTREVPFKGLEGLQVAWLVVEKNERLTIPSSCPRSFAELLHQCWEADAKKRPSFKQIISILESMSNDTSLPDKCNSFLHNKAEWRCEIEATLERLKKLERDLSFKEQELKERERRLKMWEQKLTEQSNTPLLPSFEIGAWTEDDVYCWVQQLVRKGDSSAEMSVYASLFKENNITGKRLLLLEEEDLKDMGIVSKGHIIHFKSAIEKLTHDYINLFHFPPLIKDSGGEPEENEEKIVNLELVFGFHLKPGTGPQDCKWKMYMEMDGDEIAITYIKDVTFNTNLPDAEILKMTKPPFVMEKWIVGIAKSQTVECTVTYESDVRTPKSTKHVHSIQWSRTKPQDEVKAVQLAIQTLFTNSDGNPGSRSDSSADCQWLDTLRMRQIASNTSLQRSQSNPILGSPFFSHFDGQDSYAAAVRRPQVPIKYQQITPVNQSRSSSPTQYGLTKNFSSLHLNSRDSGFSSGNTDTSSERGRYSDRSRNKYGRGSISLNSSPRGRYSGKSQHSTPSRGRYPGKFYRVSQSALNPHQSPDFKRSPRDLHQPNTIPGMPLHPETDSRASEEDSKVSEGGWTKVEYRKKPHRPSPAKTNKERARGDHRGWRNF

Regarding `O[C@H]1CC[C@H](Nc2nccc(-c3n[nH]c4ccccc34)n2)CC1`, the inhibition was 67% in test [1] and below 50% in test [2].

As to `O[C@H]1CC[C@H](Nc2nccc(-n3ccc4ccccc43)n2)CC1`, the inhibition in test [3] was 65%; in test [4], below 50%; in test [1], below 50%; in test [5], below 50%; in test [6] it was below 50%; in test [7], below 50%. Also, the inhibition in test [2] and in test [8] was below 50% throughout.

In the case of `O[C@H]1CC[C@H](Nc2nccc(-n3ncc4ccccc43)n2)CC1`, the inhibition is below 50% in test [3]; 70% in test [4]; below 50% in test [1]; below 50% in test [5]; below 50% in test [6]; below 50% in test [7]. Further, the inhibition is below 50% in test [2] and 74% in test [8].

For `O[C@H]1CC[C@H](Nc2nccc(-n3nnc4ccccc43)n2)CC1`, the inhibition in test [3] is 88%; in test [4] it was 97%; in test [1] it was below 50%; in test [5] it was below 50%; in test [6] it was 76%; in test [7], 72%. Also, the inhibition in test [2] is below 50%; in test [8], 94%.

With `CS(=O)(=O)CCCOc1cccc2c1ccn2-c1ccnc(N[C@H]2CC[C@H](C(=O)N3CCC(O)CC3)CC2)n1`, in test [4], the inhibition is above 85%.
